Assay results published in ChEMBL document CHEMBL1157382, “Scopularides A and B, cyclodepsipeptides from a marine sponge-derived fungus, Scopulariopsis brevicaulis” (2008).
Activity calls are given as the source filed them. The rule behind the calls is not given here.

Key:
[1] = Antitumor activity against human Panc89 cells assessed as reduction of viability at 10 ug/ml; format: functional
Procedure, shortened: (§1)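 Viability was measured in the pancreatic tumor lines Colo357 and Panc89 and the colon tumor line HT29, with compound present at a final concentration of 10 µg/mL. The read-out is percent reduction in cell viability.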

HT-29 = experiment: Antitumor activity against human HT29 cells assessed as reduction of viability at 10 ug/ml; format: functional; procedure, shortened: as §1
Escherichia coli = experiment: Antimicrobial activity against Escherichia coli; format: functional, organism-based
Pseudomonas fluorescens = experiment: Antimicrobial activity against Pseudomonas fluorescens; format: functional, organism-based
Nakaseomyces glabratus = experiment: Antimicrobial activity against Candida glabrata; format: functional, organism-based
COLO357 = experiment: Antitumor activity against human Colo357 cells assessed as reduction of viability at 10 ug/ml; format: functional; procedure, shortened: as §1

Structure (SMILES) | Activity [1] [%] | Activity (HT-29) [%] | Activity (Escherichia coli) | Activity (Pseudomonas fluorescens) | Activity (Nakaseomyces glabratus) | Activity (COLO357) [%]
CCCCC(C)[C@@H]1CC(=O)NCC(=O)N[C@@H](C(C)C)C(=O)N[C@H](CC(C)C)C(=O)N[C@@H](C)C(=O)N[C@@H](Cc2ccccc2)C(=O)O1 (some centres not stated) [SCOPULARIDE B] | 49 | 24 | inactive | inactive | inactive | 26
CCCCCCC(C)[C@@H]1CC(=O)NCC(=O)N[C@@H](C(C)C)C(=O)N[C@H](CC(C)C)C(=O)N[C@@H](C)C(=O)N[C@@H](Cc2ccccc2)C(=O)O1 (some centres not stated) [SCOPULARIDE A] | 42 | 37 | inactive | inactive | inactive | 36
